# According to the EternaBench riboswitch data:
# Tests used:
# MS2 coat protein [1] = experiment: apparent Kd, MS2 coat protein; higher = weaker binding; RNA-MaP array
# In short: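 Designed RNAs were transcribed on an Illumina sequencing chip from sequenced DNA templates. They were incubated at room temperature with fluorescently labeled MS2 coat protein at 1.5 nM to 3 μM, for 0.8–1.5 h at the lowest to 10–20 min at the highest concentrations, in Tris-HCl pH 7.5 buffer with KCl, MgCl2, BSA, DTT, tRNA and Tween20, with or without input ligand. Apparent Kd is the median of per-cluster binding-curve fits. Designs measured on fewer than 10 clusters were excluded.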
# MS2 coat protein [2] = experiment: apparent Kd, MS2 coat protein; higher = weaker binding; RNA-MaP array; FMN 200 µM where present
# In short: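 Green signal from SNAP-549-labelled MS2 coat protein was normalised to red-channel RNA signal and to the median Fmax of control clusters. The protein was titrated from 0.7 or 1.5 nM, doubling to 3 µM, without and then with constant ligand, over designs transcribed by stalled E. coli RNA polymerase on Illumina sequencing-chip clusters, in 100 mM Tris-HCl pH 7.5, 80 mM KCl, 4 mM MgCl2, BSA, DTT, yeast tRNA and Tween-20. The apparent Kd is the median of filtered per-cluster binding-curve fits.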
# [3] = designed as: OFF switch for flavin mononucleotide, no ligand
# [4] = ligand present: flavin mononucleotide, designed as: OFF switch for flavin mononucleotide
# [5] = designed as: ON switch for tryptophan, no ligand
# [6] = ligand present: tryptophan, designed as: ON switch for tryptophan
# [7] = designed as: ON switch for flavin mononucleotide, no ligand
# [8] = ligand present: flavin mononucleotide, designed as: ON switch for flavin mononucleotide
Sequence,apparent Kd (MS2 coat protein [2]; [3]),apparent Kd (MS2 coat protein [2]; [4]),also measured
AAAGGCGUAGGAUAUACAUGAGGAUCACCCAUGUAUCACAAUAACGAGGAAUGAAAGUGUAGAAGGACGAUAAC,–,–,apparent Kd (MS2 coat protein [1]; [3]): 7.48 nM; apparent Kd (MS2 coat protein [1]; [4]): 6.8 nM
AAAUACAUGAGGAUCACCCAUGUCAAUAAUCGAGGACCGGUACGGCCGCCACUCGAUCGGCCAAGAAAAUGAAAGAUGAUCUCUA,–,–,apparent Kd (MS2 coat protein [1]; [5]): 26.9 nM; apparent Kd (MS2 coat protein [1]; [6]): 30.7 nM
AAAUUCGGGAUCUAGGAUAUGUGCGUUUACACAUGAGGAUCACCCAUGUCUCACAGCCGUUUACCACAGAAGGAGAAACGACCUUA,–,–,apparent Kd (MS2 coat protein [1]; [7]): 31.1 nM; apparent Kd (MS2 coat protein [1]; [8]): 23.9 nM
AACCACGAGUCGGCCGCCACUUGCAACUAGUUUCAGAAGCAGAAACAUGAGGAUCACCCAUGUCGAAGGACCGGGACUUUACAGG,–,–,apparent Kd (MS2 coat protein [1]; [5]): 23.2 nM; apparent Kd (MS2 coat protein [1]; [6]): 18.7 nM
AAGACGAAGAAGAAGGGCAUACAUGAGGAUCACCCAUGUGAAAAUGUGCUGAAAGAACAUAAAUUGCAGGAUAUUCACACAAGU,–,–,apparent Kd (MS2 coat protein [1]; [7]): 11.2 nM; apparent Kd (MS2 coat protein [1]; [8]): 6.42 nM
UUGAGGUGCAAGAAGGAUCACAUGAGGAUCACCCAUGUGAUGUGAAGUCUCGAGAUUUUAUAUCGAUAGGAUAUUGCACCGAAC,–,–,apparent Kd (MS2 coat protein [2]; [7]): 5.13 nM; apparent Kd (MS2 coat protein [2]; [8]): 5.33 nM
UUGCCACAUGAGGAUCACCCAUGUGAGGAUAUGGCCCGUUUGGCGUGUGCUGGUUCUGUCAGAAGGCGCGUGGG,24.5 nM,21.7 nM,–
UUGCCUCAGAACAUGAGGAUCACCCAUGUGCUGCGGGCAACGUAGGAUAUGAUGGUAUGAUACCGUCAGAAGGAUGAUGGUACC,–,–,apparent Kd (MS2 coat protein [2]; [7]): 5.86 nM; apparent Kd (MS2 coat protein [2]; [8]): 5.32 nM
UUGCUACAUGAGGAUCACCCAUGUCAGGAUAUAGUGUAUAGCGUGGAAGCUCUGUCGAUUAGAAGGGACUGUCU,23.7 nM,25.2 nM,–
UUGGAAGUCGUAGGAUAUGUAGGAUAUUCCUACAUGAGGAUCACCCAUGUUGACAUGGAAGAAGGACAGAAGGACGAUGUCCAU,–,–,apparent Kd (MS2 coat protein [2]; [7]): 642 nM; apparent Kd (MS2 coat protein [2]; [8]): 6.99 nM
UUGGACAGCUAGAACUGUUAAGUACAUGAGGAUCACCCAUGUCAGGAUAUCCUUCCGCAAUGCGAGGAGAAGGGACAGGGUCCC,53.7 nM,124 nM,–
UUGGACGUCGUAGGAUACGUAGGAUAUUCCUACAUGAGGAUCACCCAUGUUGACAUGGAAGAAGGACAGAAGGACGAUGUCCAU,–,–,apparent Kd (MS2 coat protein [2]; [7]): 71.6 nM; apparent Kd (MS2 coat protein [2]; [8]): 4.95 nM
UUGGACGUCGUAGGAUAUCUAGGAUAUUCCUACAUGAGGAUCACCCAUGUUGACAUGGAAGAAGGACAGAAGGACGAUGUCCAU,–,–,apparent Kd (MS2 coat protein [2]; [7]): 14.9 nM; apparent Kd (MS2 coat protein [2]; [8]): 11 nM
UUGGACGUCGUAGGAUAUGUUGGAUAUUCCUACAUGAGGAUCACCCAUGUUGACAUGGAAGAAGGACAGAAGGACGAUGUCCAU,–,–,apparent Kd (MS2 coat protein [2]; [7]): 5.08 nM; apparent Kd (MS2 coat protein [2]; [8]): 4.49 nM
UUGGAGUUCGUAGGAUAUGUAGGAUAUUCCUACAUGAGGAUCACCCAUGUAUGCAUGGAAGAAGGACAGAAGGACGAGCUCCAU,–,–,apparent Kd (MS2 coat protein [2]; [7]): 184 nM; apparent Kd (MS2 coat protein [2]; [8]): 13 nM
UUGGUAUUUGUAGGAUAUCUGUCGCCACCGUGUGGAGAAGGACGAACAUGAGGAUCACCCAUGUAUCAUGGUGUGGGCUUUGUU,757 nM,710 nM,–
UUGUUAAGGAGAGGAUAUUGACAUGAGGAUCACCCAUGUACAUGGGAGUGUUUACUGAAUUCUUACGAGAAGGCUUACAUAUUU,216 nM,102 nM,–
UUGUUCUGAGGAUAUACAUGAGGAUCACCCAUGUGUUUCUGCUUGGUGUCUUGCGUUUGUAGAAGGCUGUUCUC,26.5 nM,28 nM,–
UUGUUGUAUGAAGGAUAUACUUAACAUGAGGAUCACCCAUGUGGUGUUGUGAGUGAGUGAGUUUAGUAGAAGGUCAAUUCUUUU,221 nM,201 nM,–
UUGUUGUAUGUAGGAUAUGCGUAUUGUUAUUAUGCAGAAGGACAUGAGGAUCACCCAUGUAUAUUAUUAUUAUAUAUUAUAUAU,26.3 nM,43.5 nM,–
UUGUUGUGAGGAUAUCCAAUAUAUGACAUGAGGAUCACCCAUGUUUCCACUCGUACCUCCGGAGAAGGCACUUAUU,31.7 nM,28.7 nM,–
UUGUUGUGUGUAGGAUAUGCAUAUUAUUAUUAUGCAGAAGGACAUGAGGAUCACCCAUGUGUAUUAUUAUUAUAUAUUAUAUAU,24.6 nM,38 nM,–
UUUAAGUCAGGAUAUCGUUAAUUUAAUUAUUUAUUUUAGUUCGAGAAGGGACAUGAGGAUCACCCAUGUAAUUU,40.5 nM,63.1 nM,–
UUUACAUGAGGAUCACCCAUGUAUAGAACGGUUAAUCAAAGUGAGGAUAUACAUAAUUUUGUAUUGUAGAAGGCACUGGGUACA,–,–,apparent Kd (MS2 coat protein [2]; [7]): 15.2 nM; apparent Kd (MS2 coat protein [2]; [8]): 19.3 nM
UUUACGUGAGGAUAUGCGAAUAGAACGUAAGACAUACAGACGCAGAAGGCACAUGAGGAUCACCCAUGUGAACC,20.5 nM,41.4 nM,–
UUUAGUUCAGGAUAUGUAGAUUUUAACAUGAGGAUCACCCAUGUAAAUCCUGAUCCUGCUACAGAAGGGAACAUUU,17 nM,20.7 nM,–
UUUAUAAAGAAAGGAUAUAGUAUAAUAAUUUAAUUAGAAGGUUCACACAUGAGGAUCACCCAUGUAUGAGGAUCACCCAUGUAU,35.2 nM,29.1 nM,–

Sequence,apparent Kd (MS2 coat protein [2]; [3]),apparent Kd (MS2 coat protein [2]; [4]),also measured
UUUAUAUAGUAAGGAUAUGUAUUAUUUUUUACAACAGAAGGUACUGACAUGAGGAUCACCCAUGUUUUAGUGUGGGCAUGUAGU,296 nM,364 nM,–
UUUAUGUCAGGAUAUACAUGAGGAUCACCCAUGUAUAUCUAAAAAUAUACAUGGGAAUGUAGAAGGGACCUCCU,53 nM,46.3 nM,–
UUUAUGUGAGGAUAUAGUACUCCUUCUAUUAUUUUUGAGUACUAGAAGGCACAUGAGGAUCACCCAUGUAGUAC,22.5 nM,48.6 nM,–
UUUAUUUAGGCAGGAUAUACAUGUAUAUAUAUUUCUUUAUAUCUUAUUACAUGAGGAUCACCCAUGUAGAAGGGCCUUAUUAUA,17.3 nM,23.6 nM,–
UUUAUUUUUAGAGGAUAUAUUGUGUGUGAGAGAAUAGAAGGCUAAACAUGAGACACACACAUGAGGAUCACCCAUGUUAUGUUU,–,–,apparent Kd (MS2 coat protein [2]; [7]): 62.6 nM; apparent Kd (MS2 coat protein [2]; [8]): 52 nM
UUUCAACAUGAGGAUCACCCAUGUGAGGAUAUGAUGCAGCAGUGGUCUACGCUGUGCAUCAGAAGGCACAUGUG,200 nM,21.8 nM,–
UUUCCAUAGAUAGGAUAUCAGUUUACAUGAGGAUCACCCAUGUUCUCUUUGGUUAUAAUUAUAUCUGAGAAGGAUCUUGAUGAA,–,–,apparent Kd (MS2 coat protein [2]; [7]): 29.6 nM; apparent Kd (MS2 coat protein [2]; [8]): 26.3 nM
UUUCUCUGGGCGUCUUCUUACAUGAGGAUCACCCAUGUUUCAUAGGAUAUGCUAUAGUGUUACAUGCAGAAGGAUGUUUGUUUU,234 nM,474 nM,–
UUUCUCUGUGUGAGGAUAUACUUGUUUGGGUUUUUGUAGAAGGCACAUGAGGAUCACCCAUGUAUUUUGUCGUG,34.4 nM,55.6 nM,–
UUUGCAACAUGAGGAUCACCCAUGUAGGAUAUCGCUAUUGUAAUCAUGAAACAUGAUUACAAUAGCGAGAAGGACAUAUGCAAA,7.54 nM,10.4 nM,–
UUUGGGCCCUCAUCCCUCGACACAUGAGGAUCACCCAUGUGCAGAAGGUGGAGACCCGAGGUCGCCAAGGAUAUGCAAUGGGAC,15.8 nM,10.2 nM,–
UUUGUACAUGAGGAUCACCCAUGUUAGGAUAUCUCGCCGUCGGCUUGCCGACGGUAUUAGAGAAGGGACAAGGG,136 nM,108 nM,–
UUUGUCUGUGUGAGGAUAUACUUUUUUUGGUUUUUGUAGAAGGCACAUGAGGAUCACCCAUGUAUUUUGUUGUG,37.7 nM,50.2 nM,–
UUUGUUGUUGUGAGGAUAUCGUUGUUAUUUUGAAACGAGAAGGCACAUGAGGAUCACCCAUGUUUGUUGUUGGU,52.1 nM,195 nM,–
UUUUAACAGUCAGGAUAUGUAACGCACAACGGCGCAGAAGGGACAUGAGGAUCACCCAUGUUAUGGUUCUGGUACUAUGACGUU,18.8 nM,23.1 nM,–
UUUUAACAUGAGGAUCACCCAUGUGAGGAUAUCGAAAUUUAUAUUAAUAUUAAUUAUUCGAGAAGGCACAUUUU,119 nM,126 nM,–
UUUUAACAUGAGGAUCACCCAUGUGAGGAUAUCGAAAUUUAUAUUAAUAUUAUUUAUUCGAGAAGGCACAUUUU,120 nM,145 nM,–
UUUUAACAUGAGGAUCACCCAUGUGAGGAUAUCGAAAUUUAUAUUAAUAUUUAUAAAUCGAGAAGGCACAUUUU,135 nM,124 nM,–
UUUUAACAUGAGGAUCACCCAUGUGAGGAUAUCGAAAUUUAUAUUAAUAUUUAUUUUACGAGAAGGCACAUUUU,98 nM,102 nM,–
UUUUAACAUGAGGAUCACCCAUGUGAGGAUAUCGAAAUUUAUAUUUAUAUUAAUUUUUCGAGAAGGCACAUUUU,169 nM,157 nM,–
UUUUAACAUGAGGAUCACCCAUGUGAGGAUAUCGAAAUUUAUAUUUAUAUUUAUAAUUCGAGAAGGCACAUUUU,179 nM,141 nM,–
UUUUAACAUGAGGAUCACCCAUGUGAGGAUAUCGAAAUUUAUAUUUAUAUUUAUAUUACGAGAAGGCACAUUUU,84.9 nM,102 nM,–
UUUUAACAUGAGGAUCACCCAUGUGAGGAUAUCGAUAUUUAUAUUAAUAUUAAUAAAACGAGAAGGCACAUUUU,71 nM,87.2 nM,–
UUUUAACAUGAGGAUCACCCAUGUGAGGAUAUCGUUAUUUUUAUUAAUAUUAAUAAAACGAGAAGGCACAUUUU,104 nM,114 nM,–
UUUUAUUAGUAAGGAUAUACUAGCGAUUAGCUUGUAGAAGGUACAGUCUUAUGUAUAGCAUGUUAACAUGAGGAUCACCCAUGU,–,–,apparent Kd (MS2 coat protein [2]; [7]): 20.9 nM; apparent Kd (MS2 coat protein [2]; [8]): 14 nM
UUUUCCAGGCAGAAGGGUCCUCACAUGAGGAUCACCCAUGUAAACGUGGAUAGGAUAUGCCACUGGGCUCGAUAAGAGUGGUUC,–,–,apparent Kd (MS2 coat protein [2]; [7]): 640 nM; apparent Kd (MS2 coat protein [2]; [8]): 128 nM
UUUUUUGUAGUGAGGAUAUCGUUGAGGAUGUGGAUCGAGAAGGCACAUGAGGAUCACCCAUGUUAGAUGUGGUU,262 nM,295 nM,–
